Experimental data as given in ChEMBL document CHEMBL1275449, “Potent in vitro antifungal activities of naturally occurring acetylenic acids” (Antimicrob Agents Chemother, 2008).
Calls of active or inactive are those of the source.

Assays:
Assay type in all cases: functional, organism-based
Aspergillus fumigatus [1] = experiment: Antifungal activity against Aspergillus fumigatus ATCC 90906 at 198.1 uM after 48 hrs by CLSI method
Candida albicans [2] = experiment: Antifungal activity against Candida albicans ATCC 32354 at 198.1 uM after 48 hrs by CLSI method
Outline: (§1)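 Candida inocula came from 24–72-h SD agar colonies suspended in saline. They were diluted by OD630 standard curve into RPMI 1640 (0.2% dextrose, 0.03% glutamine, 0.165 M MOPS, pH 7.0) to 1.5 × 10³ CFU/ml. Compounds were run as 11 twofold dilutions in 20% DMSO-saline, in duplicate, at 35°C for 48 h, with OD530 read before and after. Percent growth at the top concentration, IC50, MIC, and MFC (SD agar plating) were derived.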

Cryptococcus neoformans [3] = experiment: Antifungal activity against Cryptococcus neoformans ATCC 90113 at 198.1 uM after 72 hrs by CLSI method
Candida albicans [4] = experiment: Antifungal activity against Candida albicans ATCC 90028 at 198.1 uM after 48 hrs by CLSI method; outline: as §1
Candida albicans [5] = experiment: Antifungal activity against Fluconazole resistant Candida albicans isolate 1 at 198.1 uM after 48 hrs by CLSI method
Outline: (§2)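 Candida in CLSI broth microdilution. Saline colony suspension set to 1.5 × 10³ CFU/ml (final) in MOPS-buffered RPMI 1640, pH 7.0. Test agent given as twofold serial dilutions in 20% DMSO-saline, duplicate wells. 35°C for 48 h. Growth read as OD530 before and after incubation. Percent inhibition scored at the highest test concentration.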

Candida albicans [6] = experiment: Antifungal activity against Candida albicans ATCC 32354 at 9.4 uM after 48 hrs by CLSI method; outline: as §2
[7] = tested on: Trichophyton mentagrophytes; experiment: Antifungal activity against Trichophyton mentagrophytes ATCC 9533 at 9.4 uM after 5 days by CLSI method
Outline: (§3)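 Trichophyton growth scraped from 1–6-week potato dextrose slants and filtered through Miracloth. Inoculum 2.7 × 10⁴ CFU/ml (final) in 5% Alamar blue-RPMI 1640 buffered with MOPS, pH 7.0. Duplicate twofold dilutions from 20% DMSO-saline. Incubated 35°C for 5 days. Fluorescence read at 544 nm excitation, 590 nm emission. Inhibition assessed at the highest test concentration.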

Trichophyton rubrum [8] = experiment: Antifungal activity against Trichophyton rubrum ATCC 10218 at 9.4 uM after 5 days by CLSI method; outline: as §3
Aspergillus fumigatus [9] = experiment: Antifungal activity against Aspergillus fumigatus ATCC 90906 at 9.4 uM after 48 hrs by CLSI method
Outline: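 Aspergillus growth on 1–6-week potato dextrose slants scraped and Miracloth-filtered. Inoculum sized by OD630 curve to 2.7 × 10⁴ CFU/ml (final) in 5% Alamar blue-RPMI 1640 (MOPS, pH 7.0). Duplicate twofold dilutions from 20% DMSO-saline. 35°C for 48 h. Fluorescence 544/590 nm read before and after. Percent inhibition taken at the highest test concentration.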

Candida tropicalis = experiment: Antifungal activity against Candida tropicalis ATCC 750 at 9.4 uM after 48 hrs by CLSI method; outline: as §2
Candida albicans [10] = experiment: Antifungal activity against Fluconazole resistant Candida albicans isolate 1 at 169.8 uM after 48 hrs by CLSI method; outline: as §2
Pichia kudriavzevii = experiment: Antifungal activity against Candida krusei ATCC 6258 at 169.8 uM after 48 hrs by CLSI method; outline: as §1
Candida albicans [11] = experiment: Antifungal activity against Candida albicans ATCC 200955 at 169.8 uM after 48 hrs by CLSI method; outline: as §1
Cryptococcus neoformans [12] = experiment: Antifungal activity against Cryptococcus neoformans ATCC 66031 at 169.8 uM after 72 hrs by CLSI method
Outline: (§4)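 SD broth replaced RPMI because growth in RPMI was poor; other CLSI conditions were kept. Inoculum was 1.5 × 10³ CFU/ml from colonies on SD agar, checked by plating. Twofold serial dilutions (11 concentrations) in 20% DMSO-saline were tested in duplicate. OD530 was read before and after incubation at 35°C for 72 h. Percent growth gave IC50; the MIC is the lowest concentration with no detectable growth.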

Aspergillus fumigatus [13] = experiment: Antifungal activity against Aspergillus fumigatus ATCC 90906 at 169.8 uM after 48 hrs by CLSI method
Aspergillus flavus [14] = experiment: Antifungal activity against Aspergillus flavus ATCC 204304 at 169.8 uM after 48 hrs by CLSI method
Candida albicans [15] = experiment: Antifungal activity against Candida albicans ATCC 60193 at 169.8 uM after 48 hrs by CLSI method; outline: as §1
Aspergillus niger [16] = experiment: Antifungal activity against Aspergillus niger ATCC 16404 at 169.8 uM after 48 hrs by CLSI method
Aspergillus flavus [17] = experiment: Antifungal activity against Aspergillus flavus ATCC 204304 at 168.9 uM after 48 hrs by CLSI method
Nakaseomyces glabratus [18] = experiment: Antifungal activity against Candida glabrata ATCC 90030 at 168.9 uM after 48 hrs by CLSI method; outline: as §1
Candida albicans [19] = experiment: Antifungal activity against Candida albicans ATCC 32354 at 168.9 uM after 48 hrs by CLSI method; outline: as §1
Aspergillus niger [20] = experiment: Antifungal activity against Aspergillus niger ATCC 16404 at 168.9 uM after 48 hrs by CLSI method
Trichophyton rubrum [21] = experiment: Antifungal activity against Trichophyton rubrum ATCC 10218 at 168.9 uM after 5 days by CLSI method
Cryptococcus neoformans [22] = experiment: Antifungal activity against Cryptococcus neoformans ATCC 66031 at 168.9 uM after 72 hrs by CLSI method; outline: as §4
Aspergillus fumigatus [23] = experiment: Antifungal activity against Aspergillus fumigatus ATCC 204305 at 168.9 uM after 48 hrs by CLSI method
Candida parapsilosis = experiment: Antifungal activity against Candida parapsilosis ATCC 22019 at 168.9 uM after 48 hrs by CLSI method
Outline: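 Yeast suspensions made from 3-5 colonies off 24-72 h SD agar plates in saline. They were diluted by OD630 standard curve in RPMI 1640 (0.2% dextrose, 0.03% glutamine, 0.165 M MOPS, pH 7.0) to 1.5 × 10³ CFU/ml. Twofold dilutions (11 concentrations, 20% DMSO-saline) run in duplicate. OD530 read before and after 35°C, 48 h. Line values are top test concentrations; no-growth endpoints give MIC/MFC.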

Nakaseomyces glabratus [24] = experiment: Antifungal activity against Candida glabrata ATCC 90030 at 187.7 uM after 48 hrs by CLSI method; outline: as §1
Trichophyton rubrum [25] = experiment: Antifungal activity against Trichophyton rubrum ATCC MYA-4438 at 187.7 uM after 5 days by CLSI method
Cryptococcus neoformans [26] = experiment: Antifungal activity against Cryptococcus neoformans ATCC 90113 at 187.7 uM after 72 hrs by CLSI method; outline: as §4
Candida albicans [27] = experiment: Antifungal activity against Candida albicans ATCC 60193 at 187.7 uM after 48 hrs by CLSI method; outline: as §1
Aspergillus niger [28] = experiment: Antifungal activity against Aspergillus niger ATCC 16404 at 187.7 uM after 48 hrs by CLSI method
Cryptococcus neoformans [29] = experiment: Antifungal activity against Cryptococcus neoformans ATCC 66031 at 187.7 uM after 72 hrs by CLSI method; outline: as §4

Measured: Activity

CCCCCCCCCC#CCCCCC(=O)O
inactive: Aspergillus fumigatus [1] | Candida albicans [2] | Cryptococcus neoformans [3] | Candida albicans [4] | Candida albicans [5]

CC(=O)N1CCN(c2ccc(OCC3COC(Cn4ccnc4)(c4ccc(Cl)cc4Cl)O3)cc2)CC1 (configuration not stated) [KETOCONAZOLE]
inactive: Candida albicans [6] | [7] | Trichophyton rubrum [8] | Aspergillus fumigatus [9] | Candida tropicalis

CCCCCCCCCCCCC#CCCCCC(=O)O [6-NONADECYNOIC ACID]
inactive: Candida albicans [10] | Pichia kudriavzevii | Candida albicans [11] | Cryptococcus neoformans [12] | Aspergillus fumigatus [13] | Aspergillus flavus [14] | Candida albicans [15] | Aspergillus niger [16]

CCCCCC#CCC#CCC#CCC#CCCCC(=O)O
inactive: Aspergillus flavus [17] | Nakaseomyces glabratus [18] | Candida albicans [19] | Aspergillus niger [20] | Trichophyton rubrum [21] | Cryptococcus neoformans [22] | Aspergillus fumigatus [23] | Candida parapsilosis

CCCCCCCCCCC#CCCCCC(=O)O
inactive: Nakaseomyces glabratus [24] | Trichophyton rubrum [25] | Cryptococcus neoformans [26] | Candida albicans [27] | Aspergillus niger [28] | Cryptococcus neoformans [29]
